According to ChEMBL document CHEMBL5058577, “EUbOPEN Chemogenomics Library 2 (Multiplex)” (2022):

System: HEK-293T
Assay: Multiplex assay against HEK293T
Assay type: toxicity, cell-based
Conditions: human
Summary of the method: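 At seeding, live cells were stained with Hoechst33342, BioTracker Green Microtubule Cytoskeleton Dye, MitoTracker Red and Annexin V Alexa Fluor 680. After compound addition they were imaged on a CQ1 microscope at 37°C and 5% CO2, and CellPathfinder machine-learning gating sorted them into Hoechst high-intensity objects or normal cells, with normal cells further split into healthy, pyknosed or fragmented nuclei and pyknosed cells into mitotic or apoptotic. Tubulin, mitochondrial-mass and membrane-permeability phenotypes are given as per cents of cells with healthy nuclei.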

[1] = 12 h, 1 µM, compound concentration 1 uM, replicate 1
[2] = 12 h, 1 µM, compound concentration 1 uM, replicate 2
[3] = 12 h, 10 µM, compound concentration 10 uM, replicate 1
[4] = 12 h, 10 µM, compound concentration 10 uM, replicate 2
[5] = 24 h, 1 µM, compound concentration 1 uM, replicate 1
[6] = 24 h, 1 µM, compound concentration 1 uM, replicate 2
[7] = 24 h, 10 µM, compound concentration 10 uM, replicate 1
[8] = 24 h, 10 µM, compound concentration 10 uM, replicate 2
[9] = 48 h, 1 µM, compound concentration 1 uM, replicate 1
[10] = 48 h, 1 µM, compound concentration 1 uM, replicate 2
[11] = 48 h, 10 µM, compound concentration 10 uM, replicate 1
[12] = 48 h, 10 µM, compound concentration 10 uM, replicate 2

CC(C)(C)c1cc(NC(=O)Nc2ccc(-c3cn4c(n3)sc3cc(OCCN5CCOCC5)ccc34)cc2)no1 [QUIZARTINIB]
Population Apoptotic (%) [1]: 27% | Population Fragmented Nuclei (%) [1]: 5% | Population Healthy Nuclei (%) [1]: 83% | Population Hoechst High Intensity Objects (%) [1]: 10% | Population Membrane Permeable-Phenotype (%) [1]: 0% | Population Mitochondria Different-Phenotype (%) [1]: 40% | Population Mitotic Cells (%) [1]: 72% | Population Normal (%) [1]: 89% | Population Pyknosed Nuclei (%) [1]: 11% | Population Tubulin-Different-Phenotype (%) [1]: 35% | Total Cell Count [1]: 377 | Population Apoptotic (%) [2]: 34% | Population Healthy Nuclei (%) [2]: 80% | Population Hoechst High Intensity Objects (%) [2]: 6% | Population Mitochondria Different-Phenotype (%) [2]: 58% | Population Mitotic Cells (%) [2]: 65% | Population Normal (%) [2]: 93% | Population Pyknosed Nuclei (%) [2]: 14% | Population Tubulin-Different-Phenotype (%) [2]: 26% | Total Cell Count [2]: 345 | Population Apoptotic (%) [3]: 53% | Population Fragmented Nuclei (%) [3]: 7% | Population Healthy Nuclei (%) [3]: 71% | Population Hoechst High Intensity Objects (%) [3]: 23% | Population Membrane Permeable-Phenotype (%) [3]: 0% | Population Mitochondria Different-Phenotype (%) [3]: 78% | Population Mitotic Cells (%) [3]: 46% | Population Normal (%) [3]: 76% | Population Pyknosed Nuclei (%) [3]: 21% | Population Tubulin-Different-Phenotype (%) [3]: 68% | Total Cell Count [3]: 324 | Population Apoptotic (%) [4]: 73% | Population Hoechst High Intensity Objects (%) [4]: 12% | Population Mitochondria Different-Phenotype (%) [4]: 81% | Population Mitotic Cells (%) [4]: 26% | Population Normal (%) [4]: 87% | Population Tubulin-Different-Phenotype (%) [4]: 63% | Total Cell Count [4]: 293 | Population Apoptotic (%) [5]: 41% | Population Fragmented Nuclei (%) [5]: 7% | Population Healthy Nuclei (%) [5]: 84% | Population Hoechst High Intensity Objects (%) [5]: 6% | Population Membrane Permeable-Phenotype (%) [5]: 0% | Population Mitochondria Different-Phenotype (%) [5]: 26% | Population Mitotic Cells (%) [5]: 58% | Population Normal (%) [5]: 93% | Population Pyknosed Nuclei (%) [5]: 7% | Population Tubulin-Different-Phenotype (%) [5]: 21% | Total Cell Count [5]: 491 | Population Apoptotic (%) [6]: 38% | Population Fragmented Nuclei (%) [6]: 5% | Population Hoechst High Intensity Objects (%) [6]: 4% | Population Mitochondria Different-Phenotype (%) [6]: 40% | Population Mitotic Cells (%) [6]: 61% | Population Normal (%) [6]: 95% | Population Pyknosed Nuclei (%) [6]: 10% | Population Tubulin-Different-Phenotype (%) [6]: 17% | Total Cell Count [6]: 440 | Population Apoptotic (%) [7]: 62% | Population Fragmented Nuclei (%) [7]: 8% | Population Healthy Nuclei (%) [7]: 79% | Population Hoechst High Intensity Objects (%) [7]: 16% | Population Membrane Permeable-Phenotype (%) [7]: 0% | Population Mitochondria Different-Phenotype (%) [7]: 63% | Population Mitotic Cells (%) [7]: 37% | Population Normal (%) [7]: 83% | Population Pyknosed Nuclei (%) [7]: 12% | Population Tubulin-Different-Phenotype (%) [7]: 57% | Total Cell Count [7]: 413 | Population Apoptotic (%) [8]: 69% | Population Fragmented Nuclei (%) [8]: 9% | Population Healthy Nuclei (%) [8]: 78% | Population Hoechst High Intensity Objects (%) [8]: 9% | Population Mitochondria Different-Phenotype (%) [8]: 75% | Population Mitotic Cells (%) [8]: 30% | Population Normal (%) [8]: 90% | Population Pyknosed Nuclei (%) [8]: 11% | Population Tubulin-Different-Phenotype (%) [8]: 50% | Total Cell Count [8]: 321 | Population Apoptotic (%) [9]: 21% | Population Fragmented Nuclei (%) [9]: 12% | Population Healthy Nuclei (%) [9]: 80% | Population Hoechst High Intensity Objects (%) [9]: 3% | Population Membrane Permeable-Phenotype (%) [9]: 2% | Population Mitochondria Different-Phenotype (%) [9]: 11% | Population Mitotic Cells (%) [9]: 78% | Population Normal (%) [9]: 96% | Population Pyknosed Nuclei (%) [9]: 6% | Population Tubulin-Different-Phenotype (%) [9]: 15% | Total Cell Count [9]: 851 | Population Fragmented Nuclei (%) [10]: 10% | Population Healthy Nuclei (%) [10]: 82% | Population Hoechst High Intensity Objects (%) [10]: 2% | Population Membrane Permeable-Phenotype (%) [10]: 0% | Population Mitochondria Different-Phenotype (%) [10]: 24% | Population Normal (%) [10]: 97% | Population Tubulin-Different-Phenotype (%) [10]: 18% | Total Cell Count [10]: 566 | Population Apoptotic (%) [11]: 57% | Population Fragmented Nuclei (%) [11]: 9% | Population Healthy Nuclei (%) [11]: 77% | Population Hoechst High Intensity Objects (%) [11]: 9% | Population Membrane Permeable-Phenotype (%) [11]: 1% | Population Mitochondria Different-Phenotype (%) [11]: 40% | Population Mitotic Cells (%) [11]: 42% | Population Normal (%) [11]: 90% | Population Pyknosed Nuclei (%) [11]: 12% | Population Tubulin-Different-Phenotype (%) [11]: 35% | Total Cell Count [11]: 583 | Population Apoptotic (%) [12]: 58% | Population Fragmented Nuclei (%) [12]: 11% | Population Healthy Nuclei (%) [12]: 73% | Population Hoechst High Intensity Objects (%) [12]: 12% | Population Membrane Permeable-Phenotype (%) [12]: 0% | Population Mitochondria Different-Phenotype (%) [12]: 59% | Population Mitotic Cells (%) [12]: 41% | Population Normal (%) [12]: 87% | Population Pyknosed Nuclei (%) [12]: 14% | Population Tubulin-Different-Phenotype (%) [12]: 37% | Total Cell Count [12]: 392
